In the library only some 2.3% were active in any assay of this set; here they are far more common.
MCL1-BIM inh: inhibitors of MCL1 binding to BIM-BH3, primary screen, biochemical, fluorescence polarization; Induced myeloid leukemia cell differentiation protein Mcl-1 (Homo sapiens), Q07820; GST-MCL1 / FITC-Bim-BH3 fluorescence polarization; inhibition, % at 10.9 µM; 0.68% of 320,000 active; AID 2057, 2009;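 active means inhibition above the mean inhibition of all tested compounds plus 3 SD, set per campaign, cut at about 40% in these data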;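 further: higher means more loss of mP so more displacement of Bim peptide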
Pemphigus Ab inh: inhibitors of pemphigus antibody binding to DSG3, primary screen, biochemical, bead-based, flow cytometry, scFv-GFP; Desmoglein-3 (Homo sapiens), P32926; DSG3-coupled beads, scFv-anti-DSG3-GFP binding; stronger effect = lower value; binding (percent of control), % at 10 µM; 0.48% of 310,000 active; AID 588358, 2011;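 active means binding more than 3 SD below its plate's average and above zero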;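 further: hits lower antibody fragment binding to DSG3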
Target sequence (P32926 whole entry, looked up, the tested form may be a part): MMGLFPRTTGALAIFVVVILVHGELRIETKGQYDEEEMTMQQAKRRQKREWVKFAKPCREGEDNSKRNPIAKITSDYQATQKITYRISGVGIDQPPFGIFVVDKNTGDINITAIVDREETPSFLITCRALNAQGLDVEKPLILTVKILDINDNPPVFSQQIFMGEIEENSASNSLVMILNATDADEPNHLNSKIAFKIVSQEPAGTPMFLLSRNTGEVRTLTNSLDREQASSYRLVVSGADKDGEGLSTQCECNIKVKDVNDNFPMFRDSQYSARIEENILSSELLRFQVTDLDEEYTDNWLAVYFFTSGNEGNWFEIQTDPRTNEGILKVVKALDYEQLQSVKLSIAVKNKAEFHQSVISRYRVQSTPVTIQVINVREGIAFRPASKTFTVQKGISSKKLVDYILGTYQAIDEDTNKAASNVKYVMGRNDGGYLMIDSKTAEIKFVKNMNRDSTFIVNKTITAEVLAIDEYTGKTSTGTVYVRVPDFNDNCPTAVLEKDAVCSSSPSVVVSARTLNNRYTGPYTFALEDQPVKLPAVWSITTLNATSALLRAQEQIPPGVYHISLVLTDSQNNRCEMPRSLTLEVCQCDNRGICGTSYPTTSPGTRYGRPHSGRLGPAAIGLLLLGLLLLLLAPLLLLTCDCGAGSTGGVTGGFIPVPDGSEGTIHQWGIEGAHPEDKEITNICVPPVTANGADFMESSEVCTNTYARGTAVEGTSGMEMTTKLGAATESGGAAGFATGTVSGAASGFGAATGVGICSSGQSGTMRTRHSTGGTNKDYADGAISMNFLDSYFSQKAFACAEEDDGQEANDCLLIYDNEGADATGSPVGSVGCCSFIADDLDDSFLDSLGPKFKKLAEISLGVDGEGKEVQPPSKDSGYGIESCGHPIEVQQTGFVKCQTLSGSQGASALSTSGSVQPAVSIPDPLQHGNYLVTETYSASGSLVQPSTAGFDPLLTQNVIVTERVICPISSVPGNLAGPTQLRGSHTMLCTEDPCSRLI
Mcl1 Noxa PPI: Mcl-1/Noxa binding inhibitors, primary screen, biochemical, TR-FRET, 1536-well; TR-FRET Mcl-1/Noxa peptide binding, 2 h; inhibition, % at 21.7 µM; 1.5% of 220,000 active;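 active means compounds that cut the protein-peptide binding signal by more than 50% relative to plate controls in a single-dose test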;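 further: His-tagged Mcl-1 with rhodamine Noxa BH3 peptide and terbium anti-His antibody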
Mcl-1 Bim block: inhibitors of Bim peptide binding to Mcl-1, primary screen, biochemical, bead-based flow cytometry, multiplex; Induced myeloid leukemia cell differentiation protein Mcl-1 (Homo sapiens), Q07820; inhibition, % at 10 µM; 0.1% of 190,000 active; Bim peptide-Mcl-1 binding; in the data active means inhibition above about 40%
Mcl1 Bid PPI: Mcl-1/Bid binding inhibitors, primary screen, biochemical, TR-FRET, 1536-well | TR-FRET Mcl-1/Bid-Dy647 peptide binding | inhibition, % at 21.7 µM | 0.97% of 220,000 active;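 active means compounds that cut the binding signal by more than half at the single screening dose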;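 further: His-tagged Mcl-1 with europium anti-His antibody binding Bid BH3 peptide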
T cell modulator: modulators of CD8 T cell-vesicle binding, primary screen, mouse 2C CD8+ T cells, flow cytometry; 2C CD8+ T cell-vesicle binding; stronger effect = lower value; response (vesicle binding), % at 7 µM; 0.068% of 330,000 active;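 active means response, share of CD8 T cells binding vesicles, and their 90th percentile fluorescence all below set limits, cut at about 80% in these data, passing the limit was not always enough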;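 further: values below 100% mean blocked vesicle binding to the CD8+ T cells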
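incubation = binding step 1.5 h, 37 °C, antibody labelling 20 min, ice | test system = 2C mouse CD8+ T cells | read-out basis = percent CD8+ FL2 mean versus row control | controls = Peptide-free naked vesicles (low) and QL9 vesicles with 0.7% DMSO vehicle (high) | detection = flow cytometry of vesicle-bound cells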
Bcl-xL conf: Bcl-xL inhibitors blocking Bim BH3 binding, confirmation, counter-screen for MCL1 inhibitor project, biochemical, fluorescence polarization; shares compounds with MCL1-BIM inh; GST-Bcl-xL / FITC-Bim BH3 peptide FP binding; inhibition, % at 10.9 µM; 54% of 1,700 active;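 active means inhibition above a cutoff equal to the mean inhibition of all tested compounds plus 3 SD, cut at about 30% in these data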
MCL1 BIM confirm: inhibitors of MCL1 binding to BIM-BH3, confirmation, biochemical, fluorescence polarization, triplicate; shares compounds with MCL1-BIM inh; GST-MCL1 / FITC-Bim-BH3 fluorescence polarization; inhibition, % at 10.9 µM; 61% of 1,700 active; AID 2168, 2009;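 active means inhibition above the average of all tested compounds plus 3 SD, cut at about 40% in these data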
Each line names hits and unclear results; the compound was inactive in the other large screens (follow-up assays come after a bar, where shown); ! = a repeat was not active.

COC(=O)C1=C(C)OC(N)=C(C#N)C1c1cccnc1 (stereo not given)	none
CCC1(C(=O)OC)NC(c2ccccc2OC)C2C(=O)N(C)C(=O)C21 (stereo not given)	MCL1-BIM inh 58.2 | Bcl-xL conf inactive | MCL1 BIM confirm inactive
Nc1nc(=S)c2ncn(C3OC(CO)C(O)C3O)c2[nH]1 (stereo not given)	MCL1-BIM inh 82.2, Mcl1 Noxa PPI 88.7 (no result: Mcl-1 Bim block) | Bcl-xL conf inactive | MCL1 BIM confirm 46.7
Cc1cccc2nc3ccccc3cc12	none (no result: Mcl1 Noxa PPI, Mcl-1 Bim block, Mcl1 Bid PPI)
O=C(O)c1cc(-c2ccco2)nc2ccc(Br)cc12	MCL1-BIM inh 140.9!, Mcl1 Noxa PPI 83.9! | Bcl-xL conf 44.9 | MCL1 BIM confirm 88.5
COC(=O)[C@]1(Cc2ccccc2)N[C@H](c2ccc(-c3ccc(OC)cc3)cc2)[C@@H]2C(=O)N(C)C(=O)[C@@H]21	none (no result: Mcl1 Noxa PPI, Mcl-1 Bim block, Mcl1 Bid PPI)
CCc1sc(C(C2C(=O)CC(C)(C)CC2=O)C2C(=O)CC(C)(C)CC2=O)cc1[N+](=O)[O-]	MCL1-BIM inh 43.0 | Bcl-xL conf inactive | MCL1 BIM confirm 56.6
C/C(O)=c1/ccc2cccc3nc(C)nc1c23	MCL1-BIM inh 61.2 | Bcl-xL conf 62.4 | MCL1 BIM confirm 56.8
COc1ccc(C(CC(=O)N2CCCC2)c2c(OC)cc(OC)c3c(-c4ccccc4)cc(=O)oc23)cc1 (stereo not given)	MCL1-BIM inh 42.6, Mcl1 Noxa PPI 86.5 (no result: Mcl-1 Bim block) | Bcl-xL conf inactive | MCL1 BIM confirm inactive
O=C(NC1CC1)c1cccc(NC(=O)c2cc(S(=O)(=O)N3CCOCC3)ccc2Cl)c1	none (no result: MCL1-BIM inh, Mcl1 Noxa PPI, Mcl-1 Bim block, Mcl1 Bid PPI, T cell modulator)
CCc1n[nH]c(=S)n1/N=C/c1cc(OC)cc([N+](=O)[O-])c1O	MCL1-BIM inh 59.9, Mcl1 Noxa PPI 78.2 | Bcl-xL conf inactive | MCL1 BIM confirm 67.7
Cc1cc(C(=O)COc2cccc3cccnc23)c(C)n1C	MCL1-BIM inh 177.0 | Bcl-xL conf inactive | MCL1 BIM confirm inactive
COc1ccc2c(c1)c1nc3ccccc3nc1n2CC(=O)OC(C)C	MCL1-BIM inh 59.5 | Bcl-xL conf 106.0 | MCL1 BIM confirm 139.7
CN(c1ccc(C(=O)Nc2cccc(O)c2)cc1)S(=O)(=O)c1ccccc1	none (no result: Mcl1 Noxa PPI, Mcl-1 Bim block, Mcl1 Bid PPI)
Cc1cccc(-n2c(C)nc3cc(C(=O)NCCN4CCOCC4)ccc32)c1	none (no result: MCL1-BIM inh, Mcl1 Noxa PPI, Mcl-1 Bim block, Mcl1 Bid PPI, T cell modulator)
COc1ncnc2c1NC1=C(S2)C(=NCCC(=O)O)CC(C)(C)C1	MCL1-BIM inh 162.5 | Bcl-xL conf 170.8 | MCL1 BIM confirm 198.1
Cc1ccc(NC(=O)/C(C#N)=C(\N)C(Cl)(Cl)Cl)nc1	MCL1-BIM inh 70.3 | Bcl-xL conf 170.9 | MCL1 BIM confirm 185.5
Cc1sc2ccccc2c1CNC[C@H]1O[C@@H](n2cnc(C(N)=O)n2)[C@H](O)[C@@H]1O	none (no result: MCL1-BIM inh, Mcl1 Noxa PPI, Mcl-1 Bim block, Mcl1 Bid PPI, T cell modulator)
O=C(COC(=O)c1ccc2ccccc2c1)NCc1ccccc1	none (no result: MCL1-BIM inh, Mcl1 Noxa PPI, Mcl-1 Bim block, Mcl1 Bid PPI, T cell modulator)
CC(C)(C)OC(=O)NC(Cc1ccccc1)C(=O)N1CCC(C(=O)NCC(=O)Nc2ccc(F)cc2)CC1 (stereo not given)	MCL1-BIM inh 122.0 (no result: Mcl1 Noxa PPI, Mcl-1 Bim block, Mcl1 Bid PPI) | Bcl-xL conf 111.3 | MCL1 BIM confirm 141.4
O=C(Cc1ccccc1[N+](=O)[O-])NCC1(c2cccc3c2OCO3)OCCO1	none (no result: MCL1-BIM inh, Mcl1 Noxa PPI, Mcl-1 Bim block, Mcl1 Bid PPI, T cell modulator)
CN(C)c1ncc(C2=C(Cl)C(=O)C(N3CCCC3)=C(Cl)C2=O)s1	MCL1-BIM inh 91.3, Mcl1 Noxa PPI 111.9, Mcl-1 Bim block 85.0, Mcl1 Bid PPI 60.8 | Bcl-xL conf 62.5 | MCL1 BIM confirm 84.6
CNC(=O)c1cc(C(=O)c2ccc(C(F)(F)F)cc2F)c[nH]1	MCL1-BIM inh 65.8 | Bcl-xL conf inactive | MCL1 BIM confirm inactive
CC(=O)c1ccccc1N(C(=O)c1ccco1)C(C(=O)NC1CCCC1)c1ccc(C)cc1 (stereo not given)	none (no result: Mcl1 Noxa PPI, Mcl-1 Bim block, Mcl1 Bid PPI)
CCOC(=O)CN1C=C(c2ccc3ccccc3n2)C(C[N+](=O)[O-])c2ccccc21 (stereo not given)	MCL1-BIM inh 105.7 | Bcl-xL conf 138.4 | MCL1 BIM confirm 171.6
CC(C)(C)C(=O)Cn1ncc(Cl)c(Cl)c1=O	none (no result: MCL1-BIM inh, T cell modulator)
O=C(NC1CCCCC1)C(c1cccnc1)N(C(=O)c1csnn1)c1ccccc1F (stereo not given)	none (no result: Mcl1 Noxa PPI, Mcl-1 Bim block, Mcl1 Bid PPI)
Cc1ccc2[nH]c(=O)c(C3C(C#N)=C(N)Oc4c3ccc3cccnc43)cc2c1 (stereo not given)	MCL1-BIM inh 44.1, Mcl1 Bid PPI 59.6 | Bcl-xL conf 36.6 | MCL1 BIM confirm 57.5
CCn1cc(C(=O)NN)c(=O)c2cc(F)c(N3CCOCC3)cc21	MCL1-BIM inh 41.1 (no result: Mcl1 Noxa PPI, Mcl-1 Bim block, Mcl1 Bid PPI) | Bcl-xL conf inactive | MCL1 BIM confirm inactive
CC1CC(=O)c2c(cc3c(-c4c(O)cc(O)c5c(O)c6c(cc45)OC(C)CC6=O)c(O)cc(O)c3c2O)O1 (stereo not given)	MCL1-BIM inh 76.0, Mcl1 Noxa PPI 93.4 (no result: Pemphigus Ab inh) | Bcl-xL conf inactive | MCL1 BIM confirm inactive
O=C(Cn1cnc2sc(-c3ccccc3)cc2c1=O)NCc1ccco1	MCL1-BIM inh 61.5, Mcl1 Noxa PPI 61.9 | Bcl-xL conf inactive | MCL1 BIM confirm 62.0
Cn1ncc([N+](=O)[O-])c1C(=O)Nc1ccc(-c2nc3ccccc3[nH]2)cc1	none
N#CC(C#N)=C1C=CC=CN1/C(=C\c1ccccc1)C(=O)c1cccs1	MCL1-BIM inh 41.8, Mcl1 Noxa PPI 63.1 | Bcl-xL conf 36.6 | MCL1 BIM confirm 65.0
COc1cccc(C(=O)N2CCN(C(=O)c3cccc(F)c3)CC2)c1	MCL1-BIM inh 85.1 | Bcl-xL conf inactive | MCL1 BIM confirm inactive
Cc1ccc2cccc(Oc3ncnc4scc(-c5ccccc5)c34)c2n1	none
CCCCNC(=S)Nc1ccc(OC)nc1	MCL1-BIM inh 58.2 | Bcl-xL conf 43.0 | MCL1 BIM confirm 51.5
O=c1oc(-c2ccc(Br)o2)nc2ccccc12	MCL1-BIM inh 97.7 | Bcl-xL conf inactive | MCL1 BIM confirm inactive
Cc1ccc(C(=O)Nc2cccc(C(=O)NC3CCCC3)c2)cc1	none (no result: Mcl1 Noxa PPI, Mcl-1 Bim block, Mcl1 Bid PPI)
O=C(CCO)c1ccc(O)cc1	MCL1-BIM inh 75.5, Mcl1 Noxa PPI 77.9 | Bcl-xL conf 36.7 | MCL1 BIM confirm 79.6
